According to ChEMBL document CHEMBL5058577, “EUbOPEN Chemogenomics Library 2 (Multiplex)” (2022):

Test system: HEK-293T
Assay: Multiplex assay against HEK293T
Format: toxicity, cell-based
Details: human
Procedure, shortened: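 Per cents of healthy-nucleus cells form the tubulin, mitochondrial-mass and membrane-permeability phenotype values. Live cells were stained at seeding with Hoechst33342, BioTracker Green Microtubule Cytoskeleton Dye, MitoTracker Red and Annexin V Alexa Fluor 680. After compound addition they were imaged on a CQ1 microscope at 37°C and 5% CO2, and CellPathfinder machine-learning gating split them into Hoechst high-intensity objects or normal cells, normal cells into healthy, pyknosed or fragmented nuclei, and pyknosed cells into mitotic or apoptotic.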

[1] = 12 h, 1 µM, compound concentration 1 uM, replicate 1
[2] = 12 h, 1 µM, compound concentration 1 uM, replicate 2
[3] = 12 h, 10 µM, compound concentration 10 uM, replicate 1
[4] = 12 h, 10 µM, compound concentration 10 uM, replicate 2
[5] = 24 h, 1 µM, compound concentration 1 uM, replicate 1
[6] = 24 h, 1 µM, compound concentration 1 uM, replicate 2
[7] = 24 h, 10 µM, compound concentration 10 uM, replicate 1
[8] = 24 h, 10 µM, compound concentration 10 uM, replicate 2
[9] = 48 h, 1 µM, compound concentration 1 uM, replicate 1
[10] = 48 h, 1 µM, compound concentration 1 uM, replicate 2
[11] = 48 h, 10 µM, compound concentration 10 uM, replicate 1
[12] = 48 h, 10 µM, compound concentration 10 uM, replicate 2

CN1CCC(C(=O)c2cccc(NC(=O)c3c(F)cc(F)cc3F)n2)CC1
Population Apoptotic (%) [1]: 32% | Population Fragmented Nuclei (%) [1]: 5% | Population Healthy Nuclei (%) [1]: 82% | Population Hoechst High Intensity Objects (%) [1]: 8% | Population Membrane Permeable-Phenotype (%) [1]: 0% | Population Mitochondria Different-Phenotype (%) [1]: 51% | Population Mitotic Cells (%) [1]: 67% | Population Normal (%) [1]: 91% | Population Pyknosed Nuclei (%) [1]: 11% | Population Tubulin-Different-Phenotype (%) [1]: 31% | Total Cell Count [1]: 396 | Population Apoptotic (%) [2]: 52% | Population Hoechst High Intensity Objects (%) [2]: 7% | Population Mitochondria Different-Phenotype (%) [2]: 59% | Population Mitotic Cells (%) [2]: 47% | Population Normal (%) [2]: 92% | Population Pyknosed Nuclei (%) [2]: 12% | Population Tubulin-Different-Phenotype (%) [2]: 20% | Total Cell Count [2]: 352 | Population Apoptotic (%) [3]: 52% | Population Fragmented Nuclei (%) [3]: 6% | Population Healthy Nuclei (%) [3]: 80% | Population Hoechst High Intensity Objects (%) [3]: 8% | Population Membrane Permeable-Phenotype (%) [3]: 1% | Population Mitochondria Different-Phenotype (%) [3]: 55% | Population Mitotic Cells (%) [3]: 47% | Population Normal (%) [3]: 91% | Population Pyknosed Nuclei (%) [3]: 12% | Population Tubulin-Different-Phenotype (%) [3]: 50% | Total Cell Count [3]: 445 | Population Apoptotic (%) [4]: 53% | Population Hoechst High Intensity Objects (%) [4]: 10% | Population Membrane Permeable-Phenotype (%) [4]: 0% | Population Mitochondria Different-Phenotype (%) [4]: 77% | Population Mitotic Cells (%) [4]: 46% | Population Normal (%) [4]: 89% | Population Pyknosed Nuclei (%) [4]: 13% | Total Cell Count [4]: 401 | Population Apoptotic (%) [5]: 26% | Population Fragmented Nuclei (%) [5]: 11% | Population Healthy Nuclei (%) [5]: 74% | Population Hoechst High Intensity Objects (%) [5]: 4% | Population Membrane Permeable-Phenotype (%) [5]: 0% | Population Mitochondria Different-Phenotype (%) [5]: 30% | Population Mitotic Cells (%) [5]: 73% | Population Normal (%) [5]: 95% | Population Pyknosed Nuclei (%) [5]: 13% | Population Tubulin-Different-Phenotype (%) [5]: 20% | Total Cell Count [5]: 504 | Population Apoptotic (%) [6]: 42% | Population Fragmented Nuclei (%) [6]: 8% | Population Healthy Nuclei (%) [6]: 83% | Population Hoechst High Intensity Objects (%) [6]: 3% | Population Mitochondria Different-Phenotype (%) [6]: 39% | Population Mitotic Cells (%) [6]: 57% | Population Normal (%) [6]: 96% | Population Pyknosed Nuclei (%) [6]: 7% | Population Tubulin-Different-Phenotype (%) [6]: 17% | Total Cell Count [6]: 478 | Population Apoptotic (%) [7]: 25% | Population Fragmented Nuclei (%) [7]: 10% | Population Healthy Nuclei (%) [7]: 76% | Population Hoechst High Intensity Objects (%) [7]: 6% | Population Membrane Permeable-Phenotype (%) [7]: 0% | Population Mitochondria Different-Phenotype (%) [7]: 48% | Population Mitotic Cells (%) [7]: 75% | Population Normal (%) [7]: 93% | Population Pyknosed Nuclei (%) [7]: 13% | Population Tubulin-Different-Phenotype (%) [7]: 41% | Total Cell Count [7]: 583 | Population Apoptotic (%) [8]: 52% | Population Fragmented Nuclei (%) [8]: 8% | Population Healthy Nuclei (%) [8]: 81% | Population Hoechst High Intensity Objects (%) [8]: 8% | Population Mitochondria Different-Phenotype (%) [8]: 64% | Population Mitotic Cells (%) [8]: 47% | Population Normal (%) [8]: 91% | Population Pyknosed Nuclei (%) [8]: 9% | Population Tubulin-Different-Phenotype (%) [8]: 34% | Total Cell Count [8]: 467 | Population Apoptotic (%) [9]: 22% | Population Fragmented Nuclei (%) [9]: 11% | Population Healthy Nuclei (%) [9]: 80% | Population Hoechst High Intensity Objects (%) [9]: 3% | Population Membrane Permeable-Phenotype (%) [9]: 1% | Population Mitochondria Different-Phenotype (%) [9]: 19% | Population Mitotic Cells (%) [9]: 77% | Population Normal (%) [9]: 96% | Population Pyknosed Nuclei (%) [9]: 7% | Population Tubulin-Different-Phenotype (%) [9]: 12% | Total Cell Count [9]: 884 | Population Apoptotic (%) [10]: 34% | Population Fragmented Nuclei (%) [10]: 9% | Population Healthy Nuclei (%) [10]: 84% | Population Mitochondria Different-Phenotype (%) [10]: 24% | Population Mitotic Cells (%) [10]: 65% | Population Pyknosed Nuclei (%) [10]: 5% | Population Tubulin-Different-Phenotype (%) [10]: 10% | Total Cell Count [10]: 692 | Population Apoptotic (%) [11]: 30% | Population Fragmented Nuclei (%) [11]: 13% | Population Healthy Nuclei (%) [11]: 79% | Population Hoechst High Intensity Objects (%) [11]: 4% | Population Membrane Permeable-Phenotype (%) [11]: 0% | Population Mitochondria Different-Phenotype (%) [11]: 35% | Population Mitotic Cells (%) [11]: 69% | Population Normal (%) [11]: 95% | Population Pyknosed Nuclei (%) [11]: 7% | Population Tubulin-Different-Phenotype (%) [11]: 23% | Total Cell Count [11]: 803 | Population Apoptotic (%) [12]: 28% | Population Fragmented Nuclei (%) [12]: 10% | Population Healthy Nuclei (%) [12]: 81% | Population Hoechst High Intensity Objects (%) [12]: 7% | Population Mitochondria Different-Phenotype (%) [12]: 42% | Population Mitotic Cells (%) [12]: 71% | Population Normal (%) [12]: 92% | Population Tubulin-Different-Phenotype (%) [12]: 25% | Total Cell Count [12]: 671
